Laboratory results from ChEMBL document CHEMBL1122631, “2,3,4,4a,5,9b-Hexahydro-1H-indeno[1,2-b]pyridines: potential antidepressants” (J Med Chem, 1984).

How the values were obtained:
Rattus norvegicus [1] = organism: Rattus norvegicus; test: Compound was tested for inhibition of uptake of [14C]5-HT (5-HT) into rat whole brain, in vitro; Not determined.; type: functional
Method in brief: (§1)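 Rat brain synaptosomes (Whittaker method) incubated with labelled monoamine (1 × 10^-7 mol final) at 37 °C with or without drug. [14C]NE and [14C]5-HT uptake in Krebs-Henseleit bicarbonate pH 7.4 with 11 mmol glucose; [3H]DA uptake in phosphate buffer, corpus striatum synaptosomes. Time: 5 min whole brain, 10 min hypothalamus. Nonspecific binding at 0 °C; membrane filtration, scintillation counting; IC50 from 3–4 concentrations, at least triplicate.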

Rattus norvegicus [2] = organism: Rattus norvegicus; test: Compound was tested for inhibition of uptake of [14C]norepinephrine (NE) into rat brain hypothalamus, in vitro; Not determined.; type: functional; method in brief: as §1
[3] = Acute toxicity in mice, after intraperitoneal administration.; type: organism-based; details: mouse, in vivo, ip
Method in brief: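 Mice, groups of 10, given compound suspended in 1% methylcellulose ip at 10 mL/kg, then housed with food and water ad libitum. Observed hourly up to 6 h; deaths recorded at 24 and 48 h.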

Mus musculus [4] = test: Prevention of tetrabenazine (TBZ)-induced ptosis in mice after intraperitoneal administration.; type: functional, organism-based
Method in brief: (§2)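 Mice given compound ip in 1% methylcellulose (10 mL/kg), 30 min before tetrabenazine 40 mg/kg base ip; solvent+TBZ control per test. Ptosis scored 30 min after TBZ (+1 min) as 100/50/0% (closed/half/open), not normalized.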

Mus musculus [5] = test: Prevention of tetrabenazine induced ptosis in mice following i.p. administration.; type: functional; details: ip; method in brief: as §2
[6] = Therapeutic index (TI), ratio of LD50 and ED50 (TBZ) in mice after i.p. administration; details: mouse, in vivo, ip

Structure (SMILES) | IC50 (Rattus norvegicus [1]) | IC50 (Rattus norvegicus [2]) | LD50 [3] [mg/kg] | ED50 (Mus musculus [4]) | ED50 (Mus musculus [5]) [mg/kg] | selectivity ratio [6]
COc1cc2c(cc1OC)[C@H]1NCCC[C@H]1[C@@H]2c1cccnc1 | No compound available | No compound available | – | – | – | –
CC(C)c1ccc([C@H]2c3cc(O)ccc3[C@H]3NCCC[C@@H]23)cc1 | – | – | 90 | No activity detected up to a dose of 1/5 LD50 ip in mice | – | –
Cc1ccc([C@H]2c3cc(O)ccc3[C@H]3NCCC[C@@H]23)cc1 | – | – | 34 | No activity detected up to a dose of 1/5 LD50 ip in mice | – | –
COc1cc2c(cc1OC)[C@H]1NCCC[C@H]1[C@H]2c1ccccc1 | – | – | 70 | No activity detected up to a dose of 1/5 LD50 ip in mice | – | –
Cc1ccc([C@H]2c3ccccc3[C@H]3NCCC[C@@H]23)cc1 | – | – | 120 | – | 20 | 6
Fc1ccc([C@H]2c3ccccc3[C@H]3NCCC[C@@H]23)cc1 | – | – | 61 | No activity detected up to a dose of 1/5 LD50 ip in mice | – | –
Fc1ccccc1[C@H]1c2ccccc2[C@H]2NCCC[C@@H]12 | – | – | 71 | No activity detected up to a dose of 1/5 LD50 ip in mice | – | –
c1ccc([C@H]2c3ccccc3[C@H]3NCCC[C@@H]23)cc1 | – | – | 50 | No activity detected up to a dose of 1/5 LD50 ip in mice | – | –
COc1ccc2c(c1)[C@H](c1ccc(C)cc1)[C@@H]1CCCN(C)[C@H]21 | – | – | 6 | No activity detected up to a dose of 1/5 LD50 ip in mice | – | –
FC(F)(F)c1ccccc1[C@H]1c2ccccc2[C@H]2NCCC[C@@H]12 | – | – | 24 | No activity detected up to a dose of 1/5 LD50 ip in mice | – | –
COc1ccc2c(c1)[C@@H](c1ccc(C(C)C)cc1)[C@@H]1CCCN[C@H]21 | No compound available | No compound available | – | – | – | –
COc1cc2c(cc1OC)[C@@H]1[C@@H](CCCN1C)[C@H]2c1ccccc1 | – | – | 70 | No activity detected up to a dose of 1/5 LD50 ip in mice | – | –
COc1cc2c(cc1OC)[C@H]1NCCC[C@H]1[C@H]2c1ccc(N)cc1 | – | – | 94 | No activity detected up to a dose of 1/5 LD50 ip in mice | – | –
Cc1ccc([C@@H]2c3cc(O)ccc3[C@@H]3[C@H]2CCCN3C)cc1 | – | – | 187 | No activity detected up to a dose of 1/5 LD50 ip in mice | – | –
CN(C)c1ccc([C@H]2c3cc(O)ccc3[C@H]3NCCC[C@@H]23)cc1 | – | – | 67 | No activity detected up to a dose of 1/5 LD50 ip in mice | – | –
CCCCOc1ccc([C@H]2c3ccccc3[C@@H]3[C@H]2CCCN3C)cc1 | No compound available | No compound available | – | – | – | –
CCCN1CCC[C@H]2[C@@H](c3ccccc3)c3ccccc3[C@H]21 | – | – | 90 | No activity detected up to a dose of 1/5 LD50 ip in mice | – | –
CC(C)c1ccc([C@@H]2c3cc(O)ccc3[C@H]3NCCC[C@@H]23)cc1 | – | – | 50 | No activity detected up to a dose of 1/5 LD50 ip in mice | – | –
COc1cc2c(cc1OC)[C@@H]1[C@@H](CCCN1C)[C@@H]2c1ccccc1 | No compound available | No compound available | – | – | – | –
Cc1cccc([C@H]2c3ccccc3[C@H]3NCCC[C@@H]23)c1 | – | – | 34 | No activity detected up to a dose of 1/5 LD50 ip in mice | – | –
CN1CCC[C@H]2[C@@H](c3ccc(N)cc3)c3ccccc3[C@H]21 | – | – | 7 | – | 0.5 | 14
COc1ccc2c(c1)[C@H](c1ccc(N(C)C)cc1)[C@@H]1CCCN[C@H]21 | – | – | 48 | No activity detected up to a dose of 1/5 LD50 ip in mice | – | –
c1ccc2c(c1)[C@H](c1ccncc1)[C@@H]1CCCN[C@H]21 | No compound available | No compound available | – | – | – | –
Cc1ccc([C@H]2c3cc(O)ccc3[C@@H]3[C@H]2CCCN3C)cc1 | – | – | 9 | No activity detected up to a dose of 1/5 LD50 ip in mice | – | –

Structure (SMILES) | IC50 (Rattus norvegicus [1]) | IC50 (Rattus norvegicus [2]) | LD50 [3] [mg/kg] | ED50 (Mus musculus [4]) | ED50 (Mus musculus [5]) [mg/kg] | selectivity ratio [6]
CCCCOc1ccc([C@H]2c3ccccc3[C@H]3NCCC[C@@H]23)cc1 | No compound available | No compound available | – | – | – | –
Cc1cccc([C@@H]2c3ccccc3[C@H]3NCCC[C@@H]23)c1 | – | – | 21 | – | 0.3 | –
CN(C)c1ccc([C@@H]2c3cc(O)ccc3[C@H]3NCCC[C@@H]23)cc1 | – | – | 159 | No activity detected up to a dose of 1/5 LD50 ip in mice | – | –
Nc1cccc([C@@H]2c3ccccc3[C@H]3NCCC[C@@H]23)c1 | – | – | 40 | – | 2 | 20
Nc1cccc([C@H]2c3ccccc3[C@H]3NCCC[C@@H]23)c1 | – | – | 28 | – | 2 | –
Oc1ccc([C@H]2c3ccccc3[C@H]3NCCC[C@@H]23)cc1 | No compound available | No compound available | – | – | – | –
Cc1cccc([C@@H]2c3ccccc3[C@@H]3[C@H]2CCCN3C)c1 | – | – | 134 | – | 5 | –
Cc1ccccc1[C@@H]1c2ccccc2[C@@H]2[C@H]1CCCN2C | – | – | 106 | – | > 40 | –
Nc1ccc([C@H]2c3cc(O)ccc3[C@H]3NCCC[C@@H]23)cc1 | – | – | 85 | No activity detected up to a dose of 1/5 LD50 ip in mice | – | –
Cc1ccc([C@H]2c3ccccc3[C@@H]3[C@H]2CCCN3C)cc1 | – | – | < 1 | No activity detected up to a dose of 1/5 LD50 ip in mice | – | –
CN1CCC[C@H]2[C@@H](c3ccccc3F)c3ccccc3[C@H]21 | – | – | 8 | No activity detected up to a dose of 1/5 LD50 ip in mice | – | –
CN1CCC[C@H]2[C@@H](c3ccc(F)cc3)c3ccccc3[C@H]21 | – | – | 22 | No activity detected up to a dose of 1/5 LD50 ip in mice | – | –
COc1ccc2c(c1)[C@@H](c1ccc(C)cc1)[C@@H]1CCCN(C)[C@H]21 | – | – | 67 | No activity detected up to a dose of 1/5 LD50 ip in mice | – | –
Cc1ccccc1[C@H]1c2ccccc2[C@H]2NCCC[C@@H]12 | – | – | 52 | No activity detected up to a dose of 1/5 LD50 ip in mice | – | –
Cc1ccc([C@H]2c3ccccc3[C@H]3NCCC[C@@H]23)cc1N | – | – | 45 | No activity detected up to a dose of 1/5 LD50 ip in mice | – | –
Cc1ccc([C@@H]2c3ccccc3[C@H]3NCCC[C@@H]23)cc1N | – | – | 40 | – | 2 | 20
Cc1ccccc1[C@H]1c2ccccc2[C@@H]2[C@H]1CCCN2C | – | – | 22 | No activity detected up to a dose of 1/5 LD50 ip in mice | – | –
COc1ccc2c(c1)[C@@H](c1ccc(N)cc1)[C@@H]1CCCN[C@H]21 | – | – | 60 | – | 1 | 60
COc1ccc2c(c1)[C@H](c1ccc(C)cc1)[C@@H]1CCCN[C@H]21 | – | – | 54 | No activity detected up to a dose of 1/5 LD50 ip in mice | – | –
Cc1cccc([C@H]2c3ccccc3[C@@H]3[C@H]2CCCN3C)c1 | – | – | 5 | No activity detected up to a dose of 1/5 LD50 ip in mice | – | –
CN1CCC[C@H]2[C@@H](c3ccccc3)c3ccccc3[C@H]21 | – | – | 36 | No activity detected up to a dose of 1/5 LD50 ip in mice | – | –
Cc1ccc([C@@H]2c3ccccc3[C@H]3NCCC[C@@H]23)cc1 | – | – | 60 | – | 1 | 60
COc1ccc2c(c1)[C@H](c1ccc(N)cc1)[C@@H]1CCCN[C@H]21 | – | – | 50 | No activity detected up to a dose of 1/5 LD50 ip in mice | – | –
Cc1ccccc1[C@@H]1c2ccccc2[C@H]2NCCC[C@@H]12 | – | – | 80 | No activity detected up to a dose of 1/5 LD50 ip in mice | – | –
